Compound activity as filed in PubChem BioAssay.
GRIN3A LBD mod: modulators (binders) of human NR3A ligand-binding domain | NR3A LBD differential scanning fluorimetry, Tm shift; 0% = protein alone, 100% = glycine-bound protein | Tm shift relative to glycine control, % at 25 µM | hit rate 2.5% among 340,000;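 active means melting temperature shift of at least 10% of the positive control shift, at one fixed dose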
SENP1 FRET inh: inhibitors of human SENP1 SUMO protease catalytic domain; AID 624204; recombinant SENP1 catalytic domain, CyPet-SUMO1-YPet FRET cleavage; Q9P0U3; inhibition, % at 10 µM; hit rate 0.21% among 360,000;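 active means inhibition at least 30% at 10 µM, raw YFP signal under a set limit, fluorescence ratio 0.5 to 1.5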;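 further: 0% = enzyme with DMSO and 100% = no enzyme wells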
Target sequence (Q9P0U3 419-644 limits assumed): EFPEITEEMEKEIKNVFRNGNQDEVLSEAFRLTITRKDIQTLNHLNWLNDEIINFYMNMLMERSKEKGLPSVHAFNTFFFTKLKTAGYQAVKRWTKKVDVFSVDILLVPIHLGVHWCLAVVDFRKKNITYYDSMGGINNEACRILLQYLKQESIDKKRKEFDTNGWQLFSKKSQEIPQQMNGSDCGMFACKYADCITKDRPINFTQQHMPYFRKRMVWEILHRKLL
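system = hSENP1 catalytic domain, recombinant | reagent = SFCypet-SUMO1-SFYpet substrate at 25 nM | doses = one dose per compound, 10 µM, 0.5% DMSO | incubation = enzyme reaction for 50 min at room temperature, dark | measured by = FRET, CFP and YFP emission | controls = no-enzyme low, enzyme-DMSO high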
EBI2 block: EBI2 (human) antagonism; AID 651636; hit rate 0.81% among 360,000; inhibition, % at 5 µM; EBI2 beta-arrestin recruitment, luminescence, 7a,25-OHC stimulated; in the data active means inhibition above about 38%;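 further: enzyme fragment complementation signal reports receptor beta-arrestin coupling in cells; 0% = agonist plus DMSO wells and 100% = wells without agonist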
MPTP block: permeability transition pore inhibition; hit rate 1.4% among 360,000; isolated mouse mitochondria, Ca2+ swelling absorbance, 30 min; inhibition, % at 10 µM;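 active means inhibition of 50% or more, scaled per plate between neutral and stimulator controls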;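 further: 0% = DMSO wells given calcium and 100% = 1 mM EGTA wells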
Rh123 counter: membrane potential counter-screen of mitochondrial pore inhibitors. AID 624504. inhibition, % at 10 µM. hit rate 78% among 5,000. shares compounds with MPTP block. isolated mitochondria, Rhodamine 123 fluorescence; in the data active means inhibition above about 22%;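 further: 0% = DMSO vehicle and 100% = positive control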
MPTP abs DR: dose response confirmation of mitochondrial permeability transition pore inhibitors; shares compounds with MPTP block; isolated mitochondria swelling, absorbance; IC50, µM; hit rate 58% among 780; AID 651561; in the data active means IC50 below about 20 µM
MPTP cs DR: counter-screen for mitochondrial permeability transition pore inhibitors, dose response; AID 651564; isolated mitochondria counterscreen, fluorescence read-out; shares compounds with MPTP block; IC50, µM; hit rate 49% among 780; in the data active means IC50 below about 80 µM
Starred values were filed as active, the others as inactive; i = inactive; nt = no result given. This is a sample that favours compounds with a hit; in the whole collection about 4.4% have one here.

SMILES | GRIN3A LBD mod | SENP1 FRET inh | EBI2 block | MPTP block | Rh123 counter | others
CCCc1cc(=O)[nH]c(SCc2cc(Cl)ccc2OC(F)F)n1 | -12.6 | 0.7 | -6.0 | 71.3* | 54.7*
COc1cccc(NC2c3ccccc3C(=O)N2Cc2ccco2)c1 (stereo not drawn) | -1.1 | -4.0 | -2.5 | 1.4 | nt
CCCCCCCCCCCCCCCC(O)C[N+](C)(C)CCO (stereo not drawn) | -11.2 | 0.2 | 0.5 | 2.0 | nt
COc1ccc(NC(=O)Nc2ccc(F)c(Cl)c2)cc1 | 31.0* | -0.1 | 11.2 | 87.2* | 85.1*
CN1CCN(c2ccccc2NC(=O)C(Cc2ccccc2)n2cccc2)CC1 (stereo not drawn) | -2.9 | -2.7 | 2.0 | 81.3* | -12.2 | MPTP abs DR=i;MPTP cs DR=>80
COC(=O)CCN(Cc1cc(OC)ccc1OC)S(=O)(=O)c1ccccc1Br | 0.2 | 2.8 | 1.9 | -0.3 | nt
CC1CN(S(=O)(=O)c2ccc(C(=O)Nc3nc(-c4cc5ccccc5o4)cs3)cc2)CC(C)O1 (stereo not drawn) | -6.9 | -11.8 | 6.4 | 88.0* | 19.0 | MPTP abs DR=i;MPTP cs DR=<2.5*
NC(=S)n1[nH]c(-c2ccc([N+](=O)[O-])cc2)c(N=Nc2cccc([N+](=O)[O-])c2)c1=O | 26.5* | 7.3 | 16.1 | 107.6* | 75.9*
O=C(CSCc1ccc(Cl)cc1)Nc1ccc(S(=O)(=O)N2CCCCCC2)cc1 | -5.6 | -1.1 | 4.7 | 53.4* | 80.0*
CCOC(=O)c1ccc(NC(=O)CCc2nc(-c3ccccc3)no2)cc1 | -3.3 | 0.4 | -0.3 | 62.4* | 69.3*
Cc1ccc(S(=O)(=O)N2CCN(c3ncnc4sccc34)CC2)cc1C | 1.0 | -47.8 | -13.5 | 89.6* | 93.6*
Cc1cc(C)cc(CC(Cc2nc3ccccc3[nH]2)c2nc3ccccc3[nH]2)c1 (stereo not drawn) | -7.2 | 0.2 | 30.3 | 96.3* | 108.4*
Cc1cc(C)c2c(=O)n3c(nc2c1)C(Cc1ccccc1)NC(=O)c1cccnc1-3 (stereo not drawn) | nt | -2.5 | 19.6 | 0.7 | nt
COc1ccc(NC(=O)CSc2nc3ccc(Nc4nc(N5CCOCC5)nc(N5CCOCC5)n4)cc3s2)cc1 | 1.8 | -5.3 | 12.2 | 1.7 | nt
Cc1ccc(N(CC(=O)NCc2ccc(F)cc2)S(=O)(=O)c2c(C)n[nH]c2C)cc1 | -5.3 | 1.8 | 4.5 | 1.3 | nt
CCN(CC)CCCNc1ccc(-c2nnc(-c3ccc(OCC(C)C)cc3)o2)cn1 | -3.0 | -2.2 | -1.2 | 90.8* | -5.1
COc1cc(S(=O)(=O)Nc2ccc(C(=O)NCC(=O)O)cc2)ccc1NC(C)=O | -1.2 | 1.3 | -7.6 | 0.2 | nt
Cc1ccc(C(=O)Nc2cccc([N+](=O)[O-])c2)cc1S(=O)(=O)Nc1ccc(C(=O)O)cc1 | 7.0 | 2.2 | 3.7 | 3.4 | nt
CN1CCN(c2ncnc3c2c(-c2ccccc2)cn3-c2ccc(F)cc2)CC1 | -2.3 | 2.0 | 35.4 | 79.5* | -4.9 | MPTP abs DR=19.9*;MPTP cs DR=>80
COC(=O)c1nc(NC(=O)c2ccccc2Cl)n[nH]1 | 1.0 | 3.8 | -17.3 | 0.8 | nt
CCCOc1ccc(N2C(=O)C/C(=C\c3ccccc3)C2=O)cc1 | 2.6 | 2.3 | 14.8 | 2.4 | nt
COCCNC(=O)COc1ccc(C)cc1C(=O)c1cc(C#N)c(=O)n(C2CC2)c1 | -0.5 | -5.4 | -2.8 | -0.9 | nt
N#CCc1ccc(NS(=O)(=O)c2ccc(C3CCCCC3)cc2)cc1 | -3.7 | -0.2 | -2.5 | 82.0* | 95.5*
CNc1nc2cc([N+](=O)[O-])c([N+](=O)[O-])cc2nc1NC | 2.2 | 43.2* | 13.8 | 105.0* | 94.4*
O=C(NNc1c2ccccc2nc2ccccc12)c1ccccc1O | 17.8* | -91.1 | 26.0 | 87.2* | 42.5*
SMILES | GRIN3A LBD mod | SENP1 FRET inh | EBI2 block | MPTP block | Rh123 counter | others
S=C(NCc1ccncc1)Nc1cc(Cl)cc(Cl)c1 | 0.3 | 0.5 | 2.3 | 67.9* | 99.3*
Cc1cc(SCC(=O)N/N=C/c2ccc(O)cc2O)c(C)cc1Br | 17.9* | -2.2 | 0.0 | 91.0* | 56.1*
C=CC(=O)Nc1cccc(N(C)c2ccnc(Nc3ccc(N4CCN(C)CC4)cc3)n2)c1 | 3.8 | -1.9 | -1.9 | 101.5* | 92.8*
COc1ncnc(OC)c1S(=O)(=O)NCc1ccccc1 | -5.1 | 2.2 | 7.6 | 3.4 | nt
CC(=O)NC(c1ccccc1)c1nc(-c2cccc(F)c2)cs1 (stereo not drawn) | nt | -3.2 | 3.9 | -2.1 | nt
CCCn1nc(C(=O)Nc2ccc(S(=O)(=O)Nc3nccs3)cc2)c2ccccc2c1=O | -2.2 | -0.8 | 2.6 | -5.5 | nt
COc1ccc(C)cc1C(=O)CCC(=O)N1CCN(c2ccccc2F)CC1 | 2.6 | 5.8 | -8.7 | -1.0 | nt
N#Cc1ccc(NC(=S)Nc2ccccc2)cc1 | -8.1 | 0.9 | -1.4 | 90.0* | 92.0*
